Screening results from PubChem.
Only some compounds are listed: those with a hit (about 1.5% of all), similar ones and a draw of the others.
NR1D1 modulator: modulates human Rev-erb alpha binding to DNA; P20393; 0.79% of 370,000 active; activity, % at 10 µM; Rev-erbα–FITC-DNA binding, fluorescence polarization, 90 min; AID 1259318;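 active = activity above about 14%, limit read from the data; passing the limit was not always enough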;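 note: 0% = DMSO wells with 35 nM protein and 100% = DMSO wells with 750 nM protein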
PG9 Ab binder: binds the HIV-1 gp120 antibody PG9; TR-FRET gp120-PG9 antibody binding; inhibition, % at 6.7 µM; 0.43% of 360,000 active; in the data active = inhibition above about 8.5%
NR2E3 ag-1: activates human NR2E3 receptor. Q9Y5X4. CHO-S Gal4-NCOR/VP16-NR2E3 two-hybrid, luciferase. inhibition of corepressor binding, % at 3.98 µM. 0.35% of 360,000 active. AID 602229;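 active = inhibition above the mean of all tested compounds plus 3 SD, cut at about 70% in these data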;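 note: 0% = DMSO with NR2E3 transfected cells and 100% = cells lacking NR2E3 construct; higher means lower luciferase signal from less NR2E3 corepressor binding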
NR2E3 ag-2: agonists of human nuclear receptor NR2E3; GST-NR2E3/biotin-RetCOR TR-FRET, 1536-well; AID 2300; Q9Y5X4; 0.12% of 320,000 active; inhibition of corepressor binding, % at 4.78 µM;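 active = percent inhibition above the cutoff of mean plus 3 SD of all tested compounds, set per screening campaign, cut at about 20% in these data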;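 note: 0% = DMSO wells and 100% = biotin wells as full block of FRET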
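Test system: GST-NR2E3 and biotin-RetCOR proteins | Quantity: 1.35 nM GST-tagged NR2E3 final | Medium: Tris pH 7.5 | Also added: 7 nM biotin-RetCOR | Dosing: Compound at 4.8 µM, single dose | Timing: 5 h at 4 °C | Detection: Time-resolved FRET | Read-out basis: Percent inhibition | Benchmarks: Biotin wells as high control, 0.6% DMSO wells as low control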
NR2E3 ag confirm: confirmation of human NR2E3 agonists | CHO-S mammalian two-hybrid NR2E3-NCOR, luciferase luminescence | shares compounds with NR2E3 ag-1 | 51% of 2,300 active | AID 624378 | inhibition, % at 3.98 µM;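 active = average inhibition above a cutoff equal to the mean inhibition of all tested compounds plus one SD, cut at about 70% in these data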;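 note: 0% = DMSO in NR2E3 cells and 100% = DMSO in cells lacking NR2E3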
VP16 counter: counter-screen for NR2E3 agonists: GAL4-VP16 reporter inhibitors; AID 624379; CHO-S GAL4-VP16 luciferase reporter, luminescence; shares compounds with NR2E3 ag-1; 29% of 2,300 active; inhibition, % at 3.98 µM;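 active = mean inhibition above a cutoff equal to the average over all tested compounds plus one standard deviation, cut at about 70% in these data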;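 note: luciferase from a UAS reporter driven by GAL4-VP16 transactivation; 0% = DMSO with VP16-transfected cells and 100% = DMSO with cells lacking VP16; higher means less reporter light so more repression of VP16 activity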
PG9 binder conf: confirmation of small molecules binding HIV-1 gp120 antibody PG9 | shares compounds with PG9 Ab binder | TR-FRET PG9 antibody binding, biochemical | inhibition, % at 6.7 µM | 90% of 1,500 active; in the data active = inhibition above about 9%
PGV04 Ab binding: counter-screen for PG9 binders: binding control antibody PGV04 | shares compounds with PG9 Ab binder | TR-FRET PGV04 antibody-gp120 binding, biochemical | inhibition, % at 6.7 µM | 95% of 1,500 active | AID 651604; in the data active = inhibition above about 9.5%
NR1D1 mod conf: confirmation of modulators of human Rev-erb alpha DNA binding; activation, % at 25 µM; Rev-erb alpha FITC-DNA binding, fluorescence polarization, 90 min; shares compounds with NR1D1 modulator; 61% of 3,000 active;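 active = activation at or above a set limit, or at least 3 SD above the negative control mean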;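 note: 0% = 35 nM protein with DMSO and 100% = 750 nM protein high control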
An asterisk follows results filed as active; nt = not tested or not shown.

SMILES | NR1D1 modulator | PG9 Ab binder | NR2E3 ag-1 | NR2E3 ag-2 | others
CCC1(CC)C(=O)NC(=O)NC1=O | -2 | nt | nt | nt
O=C1NC(=O)N(c2ccc3c(c2)OCO3)C(=O)/C1=C\c1ccc(N2CCCCC2)o1 | 26* | -8 | -3 | 0 | NR1D1 mod conf=26*
COC(=O)[C@]12OC[C@]34C([C@@H](O)[C@@H]1O)[C@]1(C)CC(=O)C(O)=C(C)[C@@H]1C[C@H]3OC(=O)[C@H](O)[C@@H]24 (some centres undefined) | 2 | -1 | 63 | 2 | NR2E3 ag confirm=15;VP16 counter=11
COc1ccc(NC(=O)c2cc([N+](=O)[O-])ccc2N2CCNCC2)cc1 | -1 | -2 | -31 | 4
C[N+]12CCC(CC1)C(OC(=O)C(O)(c1ccccc1)c1ccccc1)C2 (centres undefined) | -7 | 0 | 1 | 2
CSCCC(c1nnnn1-c1ccc2c(c1)OCCO2)N1CCC(n2c(=O)[nH]c3ccccc32)CC1 (centres undefined) | 1 | -3 | 54 | nt | NR2E3 ag confirm=30;VP16 counter=6
CCCCOCCCN1C(C)=CC(=C2C(=O)NC(=S)NC2=O)C=C1C | 41* | -1 | -25 | 0 | NR1D1 mod conf=-2
CC1CC(C)CC(C)C(O)C(C#N)=CC=CCC(C2CCCC2C(=O)O)OC(=O)CC(O)C(C)C1 (centres undefined) | -7 | 1 | 102* | nt | NR2E3 ag confirm=101*;VP16 counter=100*
COC(=O)C1=C(c2cccc(C#N)c2)C[C@@H]2CC[C@H]1N2C(=O)NCc1cccc2ccccc12 | -4 | -3 | -7 | 2
CC(C)CN1Cc2ccccc2-n2nncc2C1 | 3 | -3 | -24 | nt
COc1ccc(-n2c(=S)[nH]c3ccc(C)cc3c2=O)cc1 | 52* | 41* | -11 | nt | PG9 binder conf=35*;PGV04 Ab binding=39*;NR1D1 mod conf=19*
CCOC(=O)[C@]12Cc3cc(Cl)ccc3[C@H]1N(CC(=O)OC)C(=O)c1ccccc12 | nt | nt | 61 | nt | NR2E3 ag confirm=2;VP16 counter=12
CCOc1ccc(-n2c(-c3ccoc3)nc3ccccc3c2=O)cc1 | 0 | -1 | -14 | -1
O=c1[nH]c2ccccc2n1C1CCN(C(c2ccccc2OC(F)(F)F)c2nnnn2-c2ccc3c(c2)OCCO3)CC1 (centres undefined) | 11 | -2 | 61 | nt | NR2E3 ag confirm=54;VP16 counter=14
CCN(CC)C(=O)c1ccc(NC(=O)c2cccc(S(=O)(=O)N3CCN(Cc4ccccc4)CC3)c2)cc1 | -1 | -2 | 57 | -2 | NR2E3 ag confirm=54;VP16 counter=52
CC(C)(C)c1cc(C=C(C#N)C#N)cc(C(C)(C)C)c1O | 4 | -2 | 92* | 0 | NR2E3 ag confirm=86*;VP16 counter=89*
C[N+]1(C)C2CC(OC(=O)[C@@H](CO)c3ccccc3)CC1C1OC12 (some centres undefined) | -5 | nt | nt | nt
COc1cccc(C(c2nnnn2-c2ccc3c(c2)OCCO3)N2CCC(n3c(=O)[nH]c4ccccc43)CC2)c1OC (centres undefined) | -1 | -2 | 53 | nt | NR2E3 ag confirm=21;VP16 counter=25
O=c1n(Cl)c(=O)n(Cl)c(=O)n1Cl | 0 | nt | nt | nt
O=C(NCCN1CCC2(CC1)C(=O)NCN2c1ccccc1)c1cccc(F)c1 | 3 | 1 | nt | nt
CCCCCn1c(=O)c(C(=O)Nc2ccccc2)c(O)c2ccccc21 | 21* | -3 | 0 | 1 | NR1D1 mod conf=4
CN1C2CCC1/C(=C/c1ccccn1)C(=O)/C2=C\c1ccccn1 | -1 | -1 | 88* | 4 | NR2E3 ag confirm=100*;VP16 counter=26
Cn1nc(-c2ccc(OCC(=O)N3CCN(Cc4ccccc4)CC3)cc2)c2ccccc2c1=O | 2 | -2 | 71* | -5 | NR2E3 ag confirm=68;VP16 counter=59
O=c1[nH]c(=S)n(Cc2ccc(F)cc2)c(O)c1C=NCc1ccc2c(c1)OCO2 | 25* | 1 | -15 | 0 | NR1D1 mod conf=12
COC(=O)Cn1cc(C=C2C(=O)N(C)C(=O)N(C)C2=O)c2ccccc21 | -1 | 24* | nt | 3 | PG9 binder conf=39*;PGV04 Ab binding=53*
O=C(Cn1cc(C(=O)c2ccccc2F)c2ccccc21)NCc1ccco1 | 1 | 17* | -1 | 8 | PG9 binder conf=15*;PGV04 Ab binding=37*
O=C1Nc2ccccc2/C1=C/c1cnc[nH]1 | 4 | -10 | 48 | -9 | NR2E3 ag confirm=26;VP16 counter=-1
C[C@H](N)[C@H](O)c1ccc(O)c(O)c1 | -33 | nt | nt | nt
